Experimental findings from ChEMBL document CHEMBL1150348, “Design and synthesis of FAJANU: a de novo C(2) symmetric cyclopeptide family” (2008) are described below.

Where a SMILES comes first, the peptide text is derived from it. Bridges are numbered along the chain shown (N, C = ends). Roman numbers before positions name the chains, in order. [ ]: non-standard residue; d: D form. The star is where a group is joined. Quinoxaline2carbonyl = O=C(c1cnc2ccccc2n1)*; Quinaldoyl(3-OH) = O=C(c1nc2ccccc2cc1O)*; Quinaldoyl = O=C(c1ccc2ccccc2n1)*; NMeF = CN[C@@H](Cc1ccccc1)C(=O)O; NMeL = CN[C@@H](CC(C)C)C(=O)O; X1 = O=C(c1cc(=O)c2ccccc2o1)*; NMeA = CN[C@@H](C)C(=O)O; Orn = NCCC[C@H](N)C(=O)O; Dap = NC[C@H](N)C(=O)O; Sar = CNCC(=O)O

Holding throughout (format): functional
One test concerns HT-29. In words: Cytotoxicity against human HT29 cells after 72 hrs by SRB assay. Particulars: HT-29, 72 h. The essentials: (§1)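 SRB colorimetric growth assay: cells seeded at 5 × 10^3 cells/well in RPMI, grown drug-free 18 h to attach, then samples added (dissolved in DMSO–H2O 3:7) for 72 h exposure. Fixed with cold 50% TCA 60 min at 4 °C, stained with 0.4% SRB in 1% acetic acid 10 min at room temperature, washed, bound dye solubilized in Tris, absorbance read at 490 nm; GI50 derived.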
Background: In SRB staining, fixed cells bind dye roughly in proportion to their protein.

The next test has as its system A549. The test is described as follows: Cytotoxicity against human A549 cells after 72 hrs by SRB assay. Conditions: A549, 72 h. The essentials: as §1
The subject of a further test is MDA-MB-231. In words: Cytotoxicity against human MDA-MB-231 cells after 72 hrs by SRB assay. Conditions: MDA-MB-231, 72 h. The essentials:
as §1

One may read the GI50 as the concentration at which growth is held to half of that of the control. Low values mean more potent growth inhibition, high ones less potent growth inhibition. For the compound `CC(C)C[C@H]1C(=O)NCCC[C@H](NC(=O)c2ccc3ccccc3n2)C(=O)N(C)[C@@H](CC(C)C)C(=O)N(C)CC(=O)N(C)[C@@H](CC(C)C)C(=O)NCCC[C@H](NC(=O)c2ccc3ccccc3n2)C(=O)N(C)[C@@H](CC(C)C)C(=O)N(C)CC(=O)N1C` (I: Quinaldoyl-[Orn][NMeL][Sar][NMeL] / II: Quinaldoyl-[Orn][NMeL][Sar][NMeL]; amide I:1-II:C, I:C-II:1), the figures for the GI50 in the test on HT-29, in the test on A549 and in the test with MDA-MB-231 were 2440 nM, 2940 nM and 5800 nM, respectively.

Consider `CC(C)C[C@H]1C(=O)N(C)CC(=O)N(C)[C@@H](Cc2ccccc2)C(=O)NC[C@H](NC(=O)c2ccc3ccccc3n2)C(=O)N(C)[C@@H](CC(C)C)C(=O)N(C)CC(=O)N(C)[C@@H](Cc2ccccc2)C(=O)NC[C@H](NC(=O)c2ccc3ccccc3n2)C(=O)N1C` (I: Quinaldoyl-[Dap][NMeL][Sar][NMeF] / II: Quinaldoyl-[Dap][NMeL][Sar][NMeF]; amide I:1-II:C, I:C-II:1), for which the 50% growth inhibitory concentration (GI50) in the test on HT-29 was 4080 nM; with A549 it was 4160 nM.

As for `CC(C)C[C@H]1C(=O)NC[C@H](NC(=O)c2cc(=O)c3ccccc3o2)C(=O)N(C)[C@@H](CC(C)C)C(=O)N(C)CC(=O)N(C)[C@@H](CC(C)C)C(=O)NC[C@H](NC(=O)c2cc(=O)c3ccccc3o2)C(=O)N(C)[C@@H](CC(C)C)C(=O)N(C)CC(=O)N1C` (I: X1-[Dap][NMeL][Sar][NMeL] / II: X1-[Dap][NMeL][Sar][NMeL]; amide I:1-II:C, I:C-II:1), the GI50 with HT-29 came out at 2910 nM; with MDA-MB-231 it was 2310 nM.

For the compound `CC(C)C[C@H]1C(=O)NC[C@H](NC(=O)c2nc3ccccc3cc2O)C(=O)N(C)[C@@H](CC(C)C)C(=O)N(C)CC(=O)N(C)[C@@H](CC(C)C)C(=O)NC[C@H](NC(=O)c2nc3ccccc3cc2O)C(=O)N(C)[C@@H](CC(C)C)C(=O)N(C)CC(=O)N1C` (I: {Quinaldoyl(3-OH)}-[Dap][NMeL][Sar][NMeL] / II: {Quinaldoyl(3-OH)}-[Dap][NMeL][Sar][NMeL]; amide I:1-II:C, I:C-II:1), the GI50 with HT-29 came to 3430 nM; with A549, 2400 nM.

For `CC(C)C[C@H]1C(=O)NC[C@H](NC(=O)c2cnc3ccccc3n2)C(=O)N(C)[C@@H](CC(C)C)C(=O)N(C)CC(=O)N(C)[C@@H](CC(C)C)C(=O)NC[C@H](NC(=O)c2cnc3ccccc3n2)C(=O)N(C)[C@@H](CC(C)C)C(=O)N(C)CC(=O)N1C` (I: Quinoxaline2carbonyl-[Dap][NMeL][Sar][NMeL] / II: Quinoxaline2carbonyl-[Dap][NMeL][Sar][NMeL]; amide I:1-II:C, I:C-II:1), the GI50 came out at 1230 nM in the test with HT-29, 1410 nM in the test with A549 and 1670 nM in the test on MDA-MB-231.

With `CC(C)C[C@H]1C(=O)N(C)CC(=O)N(C)[C@@H](C)C(=O)NC[C@H](NC(=O)c2ccc3ccccc3n2)C(=O)N(C)[C@@H](CC(C)C)C(=O)N(C)CC(=O)N(C)[C@@H](C)C(=O)NC[C@H](NC(=O)c2ccc3ccccc3n2)C(=O)N1C` (I: Quinaldoyl-[Dap][NMeL][Sar][NMeA] / II: Quinaldoyl-[Dap][NMeL][Sar][NMeA]; amide I:1-II:C, I:C-II:1), the results for the GI50 in the test on HT-29 and in the test with MDA-MB-231 were 3530 nM and 5340 nM, respectively.

`CC(C)C[C@H]1C(=O)NC[C@H](NC(=O)c2ccc3ccccc3n2)C(=O)N(C)[C@@H](CC(C)C)C(=O)N(C)CC(=O)N(C)[C@@H](CC(C)C)C(=O)NC[C@H](NC(=O)c2ccc3ccccc3n2)C(=O)N(C)[C@@H](CC(C)C)C(=O)N(C)CC(=O)N1C` (I: Quinaldoyl-[Dap][NMeL][Sar][NMeL] / II: Quinaldoyl-[Dap][NMeL][Sar][NMeL]; amide I:1-II:C, I:C-II:1): the figures for the GI50 in the test on HT-29, in the test with A549 and in the test with MDA-MB-231 were 500 nM, 570 nM and 640 nM, respectively.

Consider `CC(C)C[C@@H](C(=O)N[C@H]1COC(=O)[C@H](Cc2ccccc2)N(C)C(=O)[C@H](CC(C)C)N(C)C(=O)[C@@H](NC(=O)[C@H](CC(C)C)N(C)C)COC(=O)[C@H](Cc2ccccc2)N(C)C(=O)[C@H](CC(C)C)N(C)C1=O)N(C)C`, for which the GI50 with HT-29 came to 640 nM; with A549, 2900 nM; in the test with MDA-MB-231, 1230 nM.

Turning to `CC(C)C[C@H]1C(=O)NC[C@H](NC(=O)c2ccc3ccccc3n2)C(=O)N(C)[C@@H](CC(C)C)C(=O)N(C)CC(=O)N(C)[C@@H](CC(C)C)C(=O)OC[C@H](NC(=O)c2ccc3ccccc3n2)C(=O)N(C)[C@@H](CC(C)C)C(=O)N(C)CC(=O)N1C` (I: Quinaldoyl-[Dap][NMeL][Sar][NMeL] / II: Quinaldoyl-S[NMeL][Sar][NMeL]; amide I:1-II:C; ester I:C-II:1), the concentration for 50% growth inhibition (GI50) is 1230 nM in the test with HT-29, 2760 nM in the test on A549 and 1160 nM with MDA-MB-231.

With `CC(C)C[C@H]1C(=O)NC[C@H](NC(=O)c2ccc3ccccc3n2)C(=O)N(C)[C@@H](CC(C)C)C(=O)NCC(=O)N(C)[C@@H](CC(C)C)C(=O)NC[C@H](NC(=O)c2ccc3ccccc3n2)C(=O)N(C)[C@@H](CC(C)C)C(=O)NCC(=O)N1C` (I: Quinaldoyl-[Dap][NMeL]G[NMeL] / II: Quinaldoyl-[Dap][NMeL]G[NMeL]; amide I:1-II:C, I:C-II:1), the GI50 came to 620 nM in the test with HT-29, 1180 nM in the test with A549 and 550 nM with MDA-MB-231.

On to `CC(C)C[C@@H](C(=O)N[C@H]1CNC(=O)[C@H](Cc2ccccc2)N(C)C(=O)[C@H](CC(C)C)N(C)C(=O)[C@@H](NC(=O)[C@H](CC(C)C)N(C)C)CNC(=O)[C@H](Cc2ccccc2)N(C)C(=O)[C@H](CC(C)C)N(C)C1=O)N(C)C`, for which the concentration for 50% growth inhibition (GI50) in the test with HT-29 was 650 nM; in the test with A549, 2860 nM; in the test on MDA-MB-231, 710 nM.

The compound `CC(C)C[C@H]1C(=O)NCCCC[C@H](NC(=O)c2ccc3ccccc3n2)C(=O)N(C)[C@@H](CC(C)C)C(=O)N(C)CC(=O)N(C)[C@@H](CC(C)C)C(=O)NCCCC[C@H](NC(=O)c2ccc3ccccc3n2)C(=O)N(C)[C@@H](CC(C)C)C(=O)N(C)CC(=O)N1C` (I: Quinaldoyl-K[NMeL][Sar][NMeL] / II: Quinaldoyl-K[NMeL][Sar][NMeL]; amide I:1-II:C, I:C-II:1) showed a GI50 in the test with A549 of 3940 nM.
